Results from different studies.
Each line is one published result; the experiments were not run side by side.
MTNR1A: Melatonin receptor type 1A (MTNR1A, Homo sapiens, UniProt P48039)

CCN(CC)CCCC[C@H](NC(=O)[C@H](CC(C)C)NC(=O)[C@H](C)NC(=O)[C@H](Cc1ccccc1)NC(=O)c1ccc(C(C)(C)C)cc1)C(=O)N[C@@H](CO)C(=O)OC
ΔTm (BRWD3 (Homo sapiens, UniProt Q6RI45); thermal stability, DSF; 25 µM): -0.57 °C

COc1ncccc1-c1cnn2ccc(N3CCN(C(=O)OC(C)C)CC3)nc12
remaining binding (BMP-2-inducible protein kinase (BMP2K, Homo sapiens, UniProt Q9NSY1); binding, competition with immobilised ligand; 1 µM): 3.5%

Cc1nn(C)cc1-c1nc2c(N3CCN(Cc4ccc(Cl)cc4)CC3)c(Cl)cnc2[nH]1
remaining binding (Receptor-type tyrosine-protein kinase FLT3 (FLT3, Homo sapiens, UniProt P36888, K663Q); binding, competition with immobilised ligand; 1 µM): 0.8%

Nc1ncc(-c2nc(N3CCOCC3)nc(N3CCOCC3)n2)c(C(F)F)n1
remaining binding (Serine/threonine-protein kinase SIK3 (SIK3, Homo sapiens, UniProt Q9Y2K2); binding, competition with immobilised ligand; 10 µM): 72%

Cc1ccccc1N(C)C(=O)Oc1nsnc1N1CCCCC1
inhibition (Fatty-acid amide hydrolase 1 (FAAH, Homo sapiens, UniProt O00519); enzyme activity, inhibitor; 10 µM, cell membranes): 40%

COc1ccc2[nH]cc(CCNC(=O)CI)c2c1
Emax (MTNR1A; cAMP, agonist, TR-FRET; CHO-K1; 20 min): 103%

C#Cc1n[nH]c2c(-c3cn(C(C)c4ccccn4)c(=O)[nH]c3=O)cc(F)cc12 (stereo not drawn)
inhibition (Myotonin-protein kinase (DMPK, Homo sapiens, UniProt Q09013); enzyme activity, inhibitor; 1 µM): 1.2%

COc1ccc2cccc(C(CO)CNC(=O)CF)c2c1 (stereo not drawn)
Emax (MTNR1A; cAMP, agonist, TR-FRET; CHO-K1; 20 min): 93%

COCc1c(-c2cc3cc(C)cc(OC)c3s2)c2c(N)ncnn2c1CN1CCNC(=O)C1
inhibition (5-hydroxytryptamine receptor 2C (HTR2C, Homo sapiens, UniProt P28335); ligand displacement, radioligand; 10 µM): 30%
